From article PMC9891257 (RNA, 2023)
Where “and” joins values, the source holds several entries; their conditions need not be identical. Equal entries are not always repeated.

Tests used:
[1] = system: Rabbit reticulocyte lysate; test: Translation of luciferase mRNA capped with cap analogs in RRL system; format: biochemical; details: for Relative cap-dependent translation efficiency / Relative translation efficiency: Rabbit reticulocyte lysate; for Relative cap-dependent translation efficiency: relative to m^7GpppG; for Relative translation efficiency: relative to m^7GpppG-capped transcript
Method in brief: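 Firefly luciferase mRNA made by SP6 transcription of PCR template, 1 h at 37°C, with 0.5 mM ATP/CTP/UTP, 0.1 mM GTP, 0.5 mM cap analog (cap:GTP 5:1). Then DNase I treatment. Translated in 40% Flexi rabbit reticulocyte lysate with 0.01 mM amino acids, 0.9 mM Mg acetate, 190 mM K acetate. Lysate preincubated 60 min at 30°C, then 60 min with mRNA. Luciferase luminescence expressed relative to m7GpppG-capped mRNA.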

murine eIF4E = murine eIF4E (Mus musculus, UniProt P63073); test: Thermal stability of eIF4E by DSF in the presence of cap analogs; format: binding; details: for Tm (at 100 μM of ligand): murine eIF4E, 100 μM ligand, apo form 38.42; for ΔTm (at 100 μM of ligand): in relation to eIF4E in apo form
Method in brief: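 Murine eIF4E (aa 28–217), 4 μM final, with 5× SYPRO Orange in HEPES/KOH pH 7.2, 100 mM KCl, 0.5 mM EDTA, 1 mM DTT. Test compound at 100 μM final (single point) or 1–100 μM series. Heated 22–95°C at 0.5°C/30 sec, fluorescence read each step. Normalized signal fitted to a two-state denaturation model for Tm. ΔTm is relative to apo eIF4E. Apparent Kd is from ΔTm change with rising ligand concentration.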

hNudt16 = hNudt16 (Homo sapiens, UniProt Q96DE0); test: 5′ cap hydrolysis of analog-capped RNA25 with hNudt16; format: biochemical; details: 30 min reaction with hNudt16; for % of hydrolysis SP6 product: RNA made with SP6 polymerase; for % of hydrolysis T7 product: RNA made with T7 polymerase
Method in brief: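 Substrate: 50 ng 25-nt cap-analog RNA with trimmed 3′ ends. Digested with 2.5 µM hNudt16 in 40 mM Tris pH 7.9, 100 mM NaCl, 6 mM MgCl2, 2 mM DTT for 30 min at 37°C. Stopped with formamide loading dye, 5 min at 75°C. Run on 15% polyacrylamide/7 M urea, SYBR Gold stain. Hydrolysis = densitometric % loss of capped band; mean ± SD, three experiments. Orientation inferred from hydrolysis pattern.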

SP6 RNA polymerase = biological target: T1, SP6 RNA polymerase (Enterobacteria phage SP6, UniProt P06221); test: Efficiency of cap analog incorporation into short RNA25 in IVT; format: biochemical; details: RNA25nt, densitometry
T1 sequence (P06221 1-874): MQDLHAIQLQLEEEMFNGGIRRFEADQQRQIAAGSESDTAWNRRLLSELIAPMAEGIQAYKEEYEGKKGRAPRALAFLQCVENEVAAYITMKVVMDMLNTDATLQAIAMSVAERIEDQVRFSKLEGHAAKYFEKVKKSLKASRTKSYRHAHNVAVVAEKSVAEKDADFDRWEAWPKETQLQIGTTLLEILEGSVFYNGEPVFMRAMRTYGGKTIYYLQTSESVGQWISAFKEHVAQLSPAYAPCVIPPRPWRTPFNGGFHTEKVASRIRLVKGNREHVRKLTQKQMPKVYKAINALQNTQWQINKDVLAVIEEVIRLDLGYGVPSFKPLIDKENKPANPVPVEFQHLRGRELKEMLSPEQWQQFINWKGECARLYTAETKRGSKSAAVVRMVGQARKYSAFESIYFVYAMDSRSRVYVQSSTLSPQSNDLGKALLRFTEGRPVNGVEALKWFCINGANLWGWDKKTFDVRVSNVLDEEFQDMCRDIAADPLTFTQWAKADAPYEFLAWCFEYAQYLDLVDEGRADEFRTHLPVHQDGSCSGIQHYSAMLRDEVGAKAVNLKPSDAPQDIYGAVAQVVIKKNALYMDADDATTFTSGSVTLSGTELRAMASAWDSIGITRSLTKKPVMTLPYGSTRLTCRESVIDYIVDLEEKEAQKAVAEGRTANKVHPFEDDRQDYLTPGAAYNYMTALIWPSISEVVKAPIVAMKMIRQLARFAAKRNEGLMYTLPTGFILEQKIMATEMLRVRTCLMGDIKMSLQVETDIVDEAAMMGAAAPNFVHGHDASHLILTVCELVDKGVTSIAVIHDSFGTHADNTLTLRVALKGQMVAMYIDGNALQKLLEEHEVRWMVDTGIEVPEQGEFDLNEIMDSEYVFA
Method in brief: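 DNase I digestion. 3′ ends trimmed with DNAzyme (30 pmol per 400 ng RNA, 50 mM Tris pH 7.4, 50 mM MgCl2, 1 h, 37°C), giving 25-nt RNA. Capped versus uncapped pppRNA bands quantified densitometrically.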

[2] = system: cap-dependent translation; details: translation inhibition; ref Wojcik et al. 2021; cited from earlier work
[3] = biological target: cap-dependent translation in RRL system; format: biochemical, rabbit; details: inhibition of ARCA-mRNA luciferase translation in RRL system; mean ± SD
Method in brief: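 Flexi rabbit reticulocyte lysate preincubated 60 min at 30°C under cap-dependent conditions. Then m2^7,3′O GpppG-capped firefly luciferase mRNA was added together with increasing concentrations of cap analog, and incubated a further 60 min at 30°C. Luminescence read immediately. IC50 by nonlinear regression; mean ± SD of ≥3 independent replicates. Ratio expresses IC50 relative to m7GpppG control.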

Chain of hNudt16 (Q96DE0 whole entry): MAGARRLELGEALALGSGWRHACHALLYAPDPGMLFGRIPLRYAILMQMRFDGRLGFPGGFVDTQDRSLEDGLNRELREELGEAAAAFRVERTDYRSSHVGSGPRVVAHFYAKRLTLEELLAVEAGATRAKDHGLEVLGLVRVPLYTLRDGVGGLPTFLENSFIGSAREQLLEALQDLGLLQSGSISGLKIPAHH
Chain of murine eIF4E (P63073 28-217): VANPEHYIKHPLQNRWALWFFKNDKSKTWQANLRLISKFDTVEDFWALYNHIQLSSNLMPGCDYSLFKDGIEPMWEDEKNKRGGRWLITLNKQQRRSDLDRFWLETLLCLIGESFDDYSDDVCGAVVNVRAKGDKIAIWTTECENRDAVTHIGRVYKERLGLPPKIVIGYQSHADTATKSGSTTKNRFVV

SMILES	translation level in comparison to m^7GpppG-capped transcript ([1]; RRL)	Relative cap-dependent translation efficiency [1]	Relative translation efficiency [1]	Tm (at 100 μM of ligand) (murine eIF4E)	% of hydrolysis SP6 product (hNudt16)	% of hydrolysis T7 product (hNudt16)	capped fraction (capping efficiency) (SP6 RNA polymerase)	Relative translation efficiency ([1]; listed as m2^7,3'-OGpppG)	ΔTm (at 100 μM of ligand) (murine eIF4E)	ΔTm (at 100 μM of ligand) (murine eIF4E; listed as m2^7,3'OGpppG)	IC50 [2]	IC50 [3]
Nc1nc2c(ncn2[C@@H]2O[C@H](COP(=O)(O)OP(=O)(O)OP(=O)(O)OC[C@H]3O[C@@H](n4cnc5c(N)ncnc54)[C@H](O)[C@@H]3O)[C@@H](O)[C@H]2O)c(=O)[nH]1 [ApppG]	~10%	0	0.09 ± 0.06	38.62 °C								
Nc1nc2c(ncn2[C@@H]2O[C@H](COP(=O)(O)OP(=O)(O)OP(=O)(O)OC[C@H]3O[C@@H](n4cnc5c(=O)[nH]c(N)nc54)[C@H](O)[C@@H]3O)[C@@H](O)[C@H]2O)c(=O)[nH]1 [GpppG]					86.2 ± 3.9% and 86.18%	82.06%	85.3 ± 0.8%					
CO[C@H]1[C@@H](O)[C@H]([n+]2cn(C)c3c(=O)[nH]c(N)nc32)O[C@@H]1COP(=O)([O-])OP(=O)(O)OP(=O)(O)OC[C@H]1O[C@@H](n2cnc3c(=O)[nH]c(N)nc32)[C@H](O)[C@@H]1O [m2^7,3′OGpppG]		1.53 ± 0.20	1.47	47.53 °C	8.7 ± 2.0%	4.81%	65.8 ± 2.4%	1.47 ± 0.17	around 10 °C	9.11 °C		
Cn1c[n+]([C@@H]2O[C@H](COP(=O)(O)OP(=O)([O-])OP(=O)(O)OC[C@H]3O[C@@H](n4cnc5c(=O)[nH]c(N)nc54)[C@H](O)[C@@H]3O)[C@@H](O)[C@H]2O)c2nc(N)[nH]c(=O)c21 [m^7GpppG]		1	1	48.10 °C	45.74%	32.24%	74.3 ± 3.5%				11.4 ± 2.4 µM	8.94 ± 0.86 µM
